Columns and labels:
[1] = Ratio of 50% fall in heart rate to that of […] slow wave activity in anesthetized rats; assay type: functional
Procedure, shortened: (§1)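 Same anaesthetized-rat dosing as above. Ratio of iv dose giving a transient 50% fall in BP (or HR) to the iv dose giving an arecoline-equivalent (0.32 mg/kg) change in hippocampal theta power.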

[2] = biological target: T1, Muscarinic acetylcholine receptor M1 (Homo sapiens, UniProt P11229); test: In vitro affinity against human Muscarinic acetylcholine receptor M1 using quinuclidynyl benzylate (QNB)
T1 sequence (P11229 whole entry): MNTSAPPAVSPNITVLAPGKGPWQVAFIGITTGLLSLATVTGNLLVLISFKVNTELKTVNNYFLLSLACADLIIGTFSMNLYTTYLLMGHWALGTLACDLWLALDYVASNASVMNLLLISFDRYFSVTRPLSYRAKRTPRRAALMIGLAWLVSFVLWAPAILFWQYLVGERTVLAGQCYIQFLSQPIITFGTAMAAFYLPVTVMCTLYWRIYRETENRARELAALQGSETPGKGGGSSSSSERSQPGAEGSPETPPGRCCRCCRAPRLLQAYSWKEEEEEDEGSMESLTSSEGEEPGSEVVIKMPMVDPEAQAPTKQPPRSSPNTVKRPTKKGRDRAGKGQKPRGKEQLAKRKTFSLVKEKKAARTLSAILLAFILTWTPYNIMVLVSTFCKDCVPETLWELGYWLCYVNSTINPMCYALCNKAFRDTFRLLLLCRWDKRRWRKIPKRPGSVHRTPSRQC

[3] = biological target: T2, Muscarinic acetylcholine receptor M4 (Homo sapiens, UniProt P08173); test: In vitro affinity is evaluated, using quinuclidynyl benzylate (QNB) as radioligand in human cloned Muscarinic acetylcholine receptor M4
T2 sequence (P08173 whole entry): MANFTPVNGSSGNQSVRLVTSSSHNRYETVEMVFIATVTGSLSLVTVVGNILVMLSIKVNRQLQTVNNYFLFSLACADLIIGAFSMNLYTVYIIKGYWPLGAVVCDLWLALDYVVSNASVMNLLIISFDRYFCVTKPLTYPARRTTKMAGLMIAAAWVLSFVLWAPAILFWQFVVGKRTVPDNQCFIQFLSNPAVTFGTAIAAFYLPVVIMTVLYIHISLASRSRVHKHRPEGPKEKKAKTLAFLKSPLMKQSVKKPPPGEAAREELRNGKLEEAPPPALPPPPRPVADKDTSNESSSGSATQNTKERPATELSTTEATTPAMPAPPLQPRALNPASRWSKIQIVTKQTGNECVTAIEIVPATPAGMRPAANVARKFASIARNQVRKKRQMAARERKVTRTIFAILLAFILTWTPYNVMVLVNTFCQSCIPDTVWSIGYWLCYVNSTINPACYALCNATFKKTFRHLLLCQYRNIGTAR

Rattus norvegicus [4] = test: Dose producing […] rhythmic slow wave activity in anesthetized rats; assay type: functional
[5] = biological target: Muscarinic acetylcholine receptor M3 (Homo sapiens, UniProt P20309); test: In vitro affinity is evaluated, using quinuclidynyl benzylate (QNB) as radioligand in human cloned Muscarinic acetylcholine receptor M3
[6] = biological target: T3, Muscarinic acetylcholine receptor M2 (Homo sapiens, UniProt P08172); test: In vitro affinity is evaluated, using quinuclidynyl benzylate (QNB) as radioligand in human cloned Muscarinic acetylcholine receptor M2
T3 sequence (P08172 whole entry): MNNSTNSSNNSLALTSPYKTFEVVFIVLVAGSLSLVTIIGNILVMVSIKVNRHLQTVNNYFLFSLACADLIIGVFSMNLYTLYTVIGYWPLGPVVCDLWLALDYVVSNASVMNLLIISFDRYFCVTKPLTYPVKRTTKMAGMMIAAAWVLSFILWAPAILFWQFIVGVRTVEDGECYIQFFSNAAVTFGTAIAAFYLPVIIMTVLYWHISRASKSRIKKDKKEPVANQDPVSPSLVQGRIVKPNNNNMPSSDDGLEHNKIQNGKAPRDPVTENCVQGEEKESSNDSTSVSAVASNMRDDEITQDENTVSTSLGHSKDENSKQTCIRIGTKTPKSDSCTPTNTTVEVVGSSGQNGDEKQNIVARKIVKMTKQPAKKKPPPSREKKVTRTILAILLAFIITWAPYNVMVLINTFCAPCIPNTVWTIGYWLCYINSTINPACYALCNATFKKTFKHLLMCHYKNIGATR

[7] = Ratio of 50% fall blood pressure to that of rhythmic slow wave activity in anesthetized rats; assay type: functional; procedure, shortened: as §1
Rattus norvegicus [8] = test: Dose producing 50% fall in heart rate in anesthetized rats; assay type: functional
Procedure, shortened: (§2)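 Male Hooded Lister rats (300-380 g) under urethane anaesthesia, 37 °C. Increasing iv doses via femoral vein at 45 min intervals. BP recorded from carotid artery; HR derived from the BP signal. Peak effect within 1 min, expressed as % of predose. Value is the dose giving a transient 50% fall in mean BP or HR; 95% confidence limits.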

Rattus norvegicus [9] = test: Dose producing 50% fall in blood pressure in anesthetized rats; assay type: functional; procedure, shortened: as §2
[10] = biological target: Muscarinic acetylcholine receptor; test: In vitro affinity evaluated using [3H]- quinuclidinyl benzilate as radioligand in rat cerebral cortex for muscarinic acetylcholine receptor; assay type: tissue-based
[11] = biological target: Muscarinic acetylcholine receptor; test: In vitro affinity evaluated using [3H]- oxotremorine as radioligand in rat cerebral cortex for muscarinic acetylcholine receptor; assay type: tissue-based
[12] = Ratio of 50% fall in heart rate to that of in blood pressure in anesthetized rats; assay type: functional
Rattus norvegicus [13] = species: Rattus norvegicus; test: Dose producing […] rhythmic slow wave activity in rat
Mus musculus [14] = test: Tremorigenic effects were assessed in mice after subcutaneous administration of the compound; assay type: functional; conditions: sc
Procedure, shortened: (§3)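 Male CD1 mice (25-35 g), dosed sc. Tremor scored subjectively: 0 absent, 1 mild, 2 moderate, 3 severe.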

Mus musculus [15] = species: Mus musculus; test: Extrapyramidal effects was assessed from the dose producing tremors; assay type: functional; procedure, shortened: as §3
[16] = Ratio of IC50 QNB to that of OXO-M was determined; assay type: functional
Procedure, shortened: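 Rat cerebral cortex binding: IC50 for displacement of the antagonist [3H]QNB divided by IC50 for displacement of the agonist [3H]oxotremorine-M, used as an efficacy index.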

Rattus norvegicus [17] = test: Dose producing 50 % fall in heart rate in anesthetized rats; assay type: functional; procedure, shortened: as §2
[18] = Ratio of 50% fall in blood pressure to that of rhythmic slow wave activity in anesthetized rats; assay type: functional; procedure, shortened: as §1
[19] = Distribution coefficient is the ratio of concentration in lipid phase to the concentration of compound in aqueous phase.; assay type: physicochemical
Procedure, shortened: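 Calculated for pH 7.3, not measured. D is the concentration of compound in the lipid phase divided by the concentration of all species in the aqueous phase.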

[20] = Dissociation constant is the negative logarithm of the equilibrium coefficient of the neutral and charged forms of the compound; assay type: physicochemical
[21] = Partition coefficient is determined in octanol/buffer solution at pH 12; assay type: physicochemical
Rattus norvegicus [22] = test: Dose producing 50 % fall in mean blood pressure in anesthetized rats; assay type: functional; procedure, shortened: as §2
Rattus norvegicus [23] = test: Extrapyramidal effects was assessed from the dose producing tremors in anesthetized rats
Rattus norvegicus [24] = species: Rattus norvegicus; test: Dose inducing hippocampal rhythmic slow wave activity; assay type: functional, Hippocampus
Procedure, shortened: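 Male Hooded Lister rats (300-380 g) under urethane anaesthesia, pretreated with atropine methyl nitrate 0.1 mg/kg iv. Dosing iv via femoral vein, saline vehicle. Bipolar electrode in right hippocampal CA1; EEG sampled at 128 Hz. Read-out is change in mean theta power (3–7 Hz).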

Chain of Muscarinic acetylcholine receptor M3 (P20309 whole entry): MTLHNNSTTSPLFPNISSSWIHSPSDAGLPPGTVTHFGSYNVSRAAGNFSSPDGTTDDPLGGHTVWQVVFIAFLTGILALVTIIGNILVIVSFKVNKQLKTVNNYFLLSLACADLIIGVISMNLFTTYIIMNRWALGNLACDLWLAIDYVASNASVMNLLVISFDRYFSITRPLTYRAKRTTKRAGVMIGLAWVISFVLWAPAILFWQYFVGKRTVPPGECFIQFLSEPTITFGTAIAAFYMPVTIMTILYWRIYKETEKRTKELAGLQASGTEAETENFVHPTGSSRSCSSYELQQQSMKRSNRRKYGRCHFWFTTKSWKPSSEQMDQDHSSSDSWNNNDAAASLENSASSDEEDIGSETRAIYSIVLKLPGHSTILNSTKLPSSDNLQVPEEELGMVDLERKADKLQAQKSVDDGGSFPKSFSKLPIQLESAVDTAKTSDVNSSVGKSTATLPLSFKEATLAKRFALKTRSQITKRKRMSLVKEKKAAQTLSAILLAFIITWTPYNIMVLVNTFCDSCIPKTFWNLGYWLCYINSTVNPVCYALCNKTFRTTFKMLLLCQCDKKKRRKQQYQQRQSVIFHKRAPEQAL

## CO/N=C(\C#N)C12CCN(CC1)C2
[1]
  Ratio: 0.79
[2]
  IC50: 1.65 µM
[3]
  IC50: 0.495 µM
Rattus norvegicus [4]
  ED Arec: 0.0056 mg/kg
[5]
  IC50: 0.3 µM
[6]
  IC50: 0.24 µM
[7]
  Ratio: 1.8
Rattus norvegicus [8]
  ED50: 0.0044 mg/kg
Rattus norvegicus [9]
  ED50: 0.01 mg/kg

## CO/N=C(\C#N)[C@@H]1CN2CC[C@H]1C2
[10]
  IC50: 3.175 µM
[1]
  Ratio: 4.2
[2]
  IC50: 1.5 µM
[3]
  IC50: 0.975 µM
Rattus norvegicus [4]
  ED Arec: 0.005 mg/kg
[5]
  IC50: 1.2 µM
[6]
  IC50: 0.7 µM
[7]
  Ratio: 4.8
Rattus norvegicus [8]
  ED50: 0.021 mg/kg
Rattus norvegicus [9]
  ED50: 0.024 mg/kg
[11]
  IC50: 0.021 µM

## CO/N=C/[C@H]1CN2CC[C@H]1C2
[2]
  IC50: 10 µM
[3]
  IC50: 1.1 µM
[5]
  IC50: 2.2 µM
[6]
  IC50: 0.22 µM
[12]
  Ratio: 1.5

## CO/N=C(\Br)[C@@H]1CN2CC[C@H]1C2
[10]
  IC50: 2.3 µM
[11]
  IC50: 0.17 µM

## C=CCO/N=C/[C@H]1CN2CC[C@H]1C2
[10]
  IC50: 9.7 µM
[11]
  IC50: 0.25 µM

## CCN1C(=O)CC2(CCN(C)CC2)C1=O
Rattus norvegicus [13]
  ED Arec: 0.35 mg/kg
Mus musculus [14]
  ED50: 3.8 mg/kg
Mus musculus [15]
  Activity: 8.6

## CC#CCO/N=C/[C@H]1CN2CC[C@H]1C2
[10]
  IC50: 2.9 µM
[11]
  IC50: 0.115 µM

## CCO/N=C/[C@H]1CN2CC[C@H]1C2
[16]
  Ratio: 23
[12]
  Ratio: >7.8
Rattus norvegicus [17]
  ED50: > 1.8 mg/kg
[18]
  Ratio: >7.8

## CO/N=C(\F)[C@H]1CN2CC[C@H]1C2
[11]
  IC50: 0.0085 µM

## O=C1CCCN1CC#CCN1CCCC1 [OXOTREMORINE]
Rattus norvegicus [13]
  ED Arec: 0.023 mg/kg
Mus musculus [14]
  ED50: 0.07 mg/kg
Mus musculus [15]
  Activity: 3

## CO/N=C(/C)C12CCCN(CC1)C2 (stereo unspecified)
[10]
  IC50: 3.4 µM
[19]
  logD: -1.13
[1]
  Ratio: 0.6
[20]
  pKa: 10.1
Rattus norvegicus [4]
  ED Arec: 0.068 mg/kg
[7]
  Ratio: 1
[21]
  logD: 1.65
Rattus norvegicus [8]
  ED50: 0.042 mg/kg
Rattus norvegicus [9]
  ED50: 0.068 mg/kg
[11]
  IC50: 0.046 µM

## CO/N=C(/C#N)C1CN2CCC1CC2 (stereo unspecified)
[10]
  IC50: 1.3 µM
[11]
  IC50: 0.24 µM

## CO/N=C(\C#N)[C@@H]1CN2CCC1CC2
[10]
  IC50: 1.13 µM
Rattus norvegicus [4]
  ED Arec: >1 mg/kg
Rattus norvegicus [8]
  ED50: > 1 mg/kg
Rattus norvegicus [9]
  ED50: > 1 mg/kg
[11]
  IC50: 0.14 µM

## CO/N=C(\C#N)C1CN2CCC1CC2 (stereo unspecified)
[1]
  Ratio: >10.9
[7]
  Ratio: >10.9
[21]
  logD: 1.56
Rattus norvegicus [8]
  ED50: > 0.56 mg/kg

## CO/N=C(\F)C12CCCN(CC1)C2 (stereo unspecified)
[1]
  Ratio: 2
[21]
  logD: 1.01
Rattus norvegicus [8]
  ED50: 0.024 mg/kg

## CO/N=C(\C#N)[C@H]1CN2CCC1CC2 [SABCOMELINE]
Rattus norvegicus [22]
  ED50: > 0.32 mg/kg
[10]
  IC50: 0.31 µM
[1]
  Ratio: >18.8
[2]
  IC50: 0.17 µM
[3]
  IC50: 0.09 µM
[5]
  IC50: 0.06 µM
[6]
  IC50: 0.18 µM
[7]
  Ratio: >18.8
Rattus norvegicus [17]
  ED50: > 0.32 mg/kg
Mus musculus [14]
  ED50: > 10 mg/kg
Rattus norvegicus [23]
  ED50: 0.12 mg/kg
[11]
  IC50: 0.014 µM
Rattus norvegicus [24]
  ED Arec: 0.017 mg/kg

## CO/N=C(\Cl)C12CCCN(CC1)C2 (stereo unspecified)
[1]
  Ratio: 8.3
Rattus norvegicus [4]
  ED Arec: 0.032 mg/kg
[7]
  Ratio: 10
[21]
  logD: 2.12
Rattus norvegicus [8]
  ED50: 0.24 mg/kg

## C#CCO/N=C/[C@H]1CN2CC[C@H]1C2
[12]
  Ratio: 3.7

## CO/N=C(\C#N)[C@H]1CN2CC[C@H]1C2
[10]
  IC50: 2.3 µM
[1]
  Ratio: 2.8
[2]
  IC50: 1.18 µM
[3]
  IC50: 0.8 µM
Rattus norvegicus [4]
  ED Arec: 0.0032 mg/kg
[5]
  IC50: 0.38 µM
[6]
  IC50: 0.61 µM
[7]
  Ratio: 4.7
Rattus norvegicus [8]
  ED50: 0.009 mg/kg
Rattus norvegicus [9]
  ED50: 0.015 mg/kg
[11]
  IC50: 0.023 µM

## CO/N=C(\C)C1CN2CCC1CC2 (stereo unspecified)
[1]
  Ratio: >1
[7]
  Ratio: >1
[21]
  logD: 1.88
Rattus norvegicus [8]
  ED50: > 0.32 mg/kg
Rattus norvegicus [9]
  ED50: > 0.32 mg/kg

## CO/N=C(\Cl)[C@@H]1CN2CC[C@H]1C2
[10]
  IC50: 8.88 µM
[11]
  IC50: 0.1 µM

## COC(=O)C1=CCCN(C)C1 [ARECOLINE]
Rattus norvegicus [4]
  ED Arec: 0.32 mg/kg
Rattus norvegicus [8]
  ED50: 0.024 mg/kg
Rattus norvegicus [9]
  ED50: 0.022 mg/kg
